Compound activity from PubChem.
The list is not random: actives were taken first. Their share in the collection is about 1.6%.
UHRF1 MBD2 ctr = UHRF1 methylated DNA binding inhibitors, primary screen, counter-screen for MBD2 inhibitor project, biochemical, TR-FRET, human UHRF1, single concentration; UHRF1 binding to methylated oligo; AID 687016, 2013; inhibition, % at 4.4 µM; 370,000 tested, 0.75% active; E3 ubiquitin-protein ligase UHRF1 (Homo sapiens), Q96T88; in the data active means inhibition above about 21%;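 further: UHRF1 SRA domain binding a hemimethylated CpG hairpin DNA probe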
Target sequence (Q96T88 whole entry, looked up, the tested form may be a part): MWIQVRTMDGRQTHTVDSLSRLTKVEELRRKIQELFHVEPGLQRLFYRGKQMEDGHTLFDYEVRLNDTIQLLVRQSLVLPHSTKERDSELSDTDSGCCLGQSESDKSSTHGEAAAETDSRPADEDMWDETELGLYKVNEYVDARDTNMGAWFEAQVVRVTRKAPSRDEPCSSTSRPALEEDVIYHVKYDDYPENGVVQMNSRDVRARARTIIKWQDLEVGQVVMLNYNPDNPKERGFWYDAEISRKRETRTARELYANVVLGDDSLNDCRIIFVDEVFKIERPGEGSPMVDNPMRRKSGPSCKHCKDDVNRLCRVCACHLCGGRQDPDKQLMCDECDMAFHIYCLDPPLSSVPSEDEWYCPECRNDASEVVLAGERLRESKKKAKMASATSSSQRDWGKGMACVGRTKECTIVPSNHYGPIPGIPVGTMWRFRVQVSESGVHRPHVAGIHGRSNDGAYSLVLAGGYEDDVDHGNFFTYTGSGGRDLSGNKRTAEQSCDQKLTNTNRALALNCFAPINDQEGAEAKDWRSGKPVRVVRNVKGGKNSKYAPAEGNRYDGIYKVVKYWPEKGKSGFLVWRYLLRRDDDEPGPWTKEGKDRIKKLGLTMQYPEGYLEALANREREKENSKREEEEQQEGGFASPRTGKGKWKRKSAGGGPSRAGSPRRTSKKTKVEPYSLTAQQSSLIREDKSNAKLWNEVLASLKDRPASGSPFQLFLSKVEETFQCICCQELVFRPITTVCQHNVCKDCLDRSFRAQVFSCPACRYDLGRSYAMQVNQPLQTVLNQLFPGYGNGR
MBD2 inh = inhibitors of MBD2 binding to methylated DNA, primary screen, biochemical, TR-FRET, DNA-binding domain, human; MBD2 binding to methylated oligonucleotide; inhibition, % at 4.4 µM; 370,000 tested, 0.31% active; AID 686964, 2013; in the data active means inhibition above about 13%
TDP2 inh = human TDP2 enzyme inhibitors, primary screen, biochemical, epi absorbance, recombinant enzyme; T5PNP hydrolysis, p-nitrophenol absorbance 415 nm; inhibition, % at 12.8 µM; 370,000 tested, 0.34% active;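 active means inhibition above the mean of all tested compounds plus 3 SD, set per campaign, cut at about 25% in these data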
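Read-out basis: percent inhibition. System: recombinant human TDP2. Buffer or medium: Mg2+-containing Tris-HCl buffer, pH 7.5. Repeats: single replicate. Timing: reaction 2 h, 37 °C. Benchmarks: high control without enzyme, low control DMSO plus TDP2. Probe or stimulus: 5 mM T5PNP. Doses: 12.8 µM only. Measured by: epi absorbance of p-nitrophenol freed from T5PNP by hydrolysis.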
LEDGF integ inh = blockers of LEDGF/p75-dependent integrase strand transfer – biochemical, TR-FRET, high throughput, primary screen. 370,000 tested, 0.64% active. inhibition, % at 3.7 µM. TR-FRET IN-LEDGF/p75 DNA integration, Eu/Cy5. AID 743269, 2014;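 active means inhibition above the screen-wide mean plus 3 SD, cut at about 13% in these data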;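 further: signal is the Cy5 over europium emission ratio at 671 and 618 nm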
IN multimer act = HIV-1 IN multimer formation enhancers, counter-screen for LEDGF/p75 integration inhibitor project, biochemical, TR-FRET | shares compounds with LEDGF integ inh | TR-FRET HIV-1 integrase multimerization | activation, % at 7.7 µM | 2,000 tested, 17% active | AID 1053131, 2014; in the data active means activation above about 8.9%
TRFRET interf = TR-FRET optical interference artefacts, confirmation, artefact control for LEDGF/p75-dependent integration inhibitor project, biochemical, HIV-1 IN multimerization; shares compounds with LEDGF integ inh; TR-FRET optical interference counterscreen; inhibition, % at 7.7 µM; 2,000 tested, under 10 active; AID 1053135, 2014;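 active means inhibition above the mean over all tested compounds plus 3 SD, which no compound reached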
IN-LEDGF confirm = inhibitors of HIV-1 IN-LEDGF/p75 DNA integration, confirmation, biochemical, TR-FRET; shares compounds with LEDGF integ inh; TR-FRET LEDGF/p75-dependent HIV-1 integration; inhibition, % at 3.7 µM; 2,000 tested, 36% active; in the data active means inhibition above about 14%
A number is an active result.

Screening Cc1cc(/C=C2\C(=O)NC(=O)N(c3cccc(Br)c3)C2=O)c(C)n1C returned UHRF1 MBD2 ctr inactive, MBD2 inh inactive, TDP2 inh inactive and LEDGF integ inh inactive.
`Cc1cc(/C=C2\C(=O)NC(=O)N(c3cccc(F)c3)C2=O)c(C)n1-c1cc(C(=O)O)cc(C(=O)O)c1` gave UHRF1 MBD2 ctr 32.7, MBD2 inh inactive, TDP2 inh inactive, LEDGF integ inh 39.5, IN multimer act inactive, TRFRET interf inactive and IN-LEDGF confirm 23.6.
c1cc2c(cc1NC1=NCCO1)CCCC2 was read as UHRF1 MBD2 ctr inactive, MBD2 inh inactive, TDP2 inh inactive and LEDGF integ inh inactive.
Screening O=c1[nH]c(=O)n(Cc2ccco2)c(O)c1C=NC1CC1 returned UHRF1 MBD2 ctr inactive, MBD2 inh inactive, TDP2 inh inactive and LEDGF integ inh inactive.
`Cc1ccc(S(=O)(=O)NCCC(=O)Nc2ccc(Cl)cc2C(=O)c2ccccc2)cc1` gave UHRF1 MBD2 ctr inactive, MBD2 inh inactive, TDP2 inh inactive, LEDGF integ inh 27.6, IN multimer act inactive, TRFRET interf inactive and IN-LEDGF confirm inactive.
COC(=O)C1=C(c2ccc(F)cc2OCc2ccccc2)C[C@@H]2CC[C@H]1N2C(=O)NC(C)C was read as UHRF1 MBD2 ctr inactive, MBD2 inh inactive, TDP2 inh inactive and LEDGF integ inh inactive.
For Cc1ccc(C2(O)CCN3CCCCC32)cc1 (stereo not given) the results were UHRF1 MBD2 ctr inactive, MBD2 inh inactive, TDP2 inh inactive and LEDGF integ inh inactive.
For Cc1ccc(S(=O)(=O)Nc2cc(C(=O)N3CCC4(CC3)OCCO4)ccc2N2CCCCC2)cc1 the results were UHRF1 MBD2 ctr inactive, MBD2 inh inactive, TDP2 inh inactive, LEDGF integ inh 15.8, IN multimer act inactive, TRFRET interf inactive and IN-LEDGF confirm inactive.
For COc1ccc(CCN)cc1O the results were UHRF1 MBD2 ctr inactive, MBD2 inh inactive, TDP2 inh inactive and LEDGF integ inh inactive.
NCCc1cc(O)c(O)cc1O was read as UHRF1 MBD2 ctr 57.9, MBD2 inh 25.4, TDP2 inh inactive, LEDGF integ inh 55.9, IN multimer act 64.2, TRFRET interf inactive and IN-LEDGF confirm 75.0.
`O=c1[nH]c(=O)n(Cc2ccco2)c(O)c1/C=N/N1CCCCC1` gave UHRF1 MBD2 ctr inactive, MBD2 inh inactive, TDP2 inh inactive, LEDGF integ inh 22.6, IN multimer act inactive, TRFRET interf inactive and IN-LEDGF confirm inactive.
For Cc1cc(/C=C2\C(=O)NC(=O)N(c3ccc(Cl)cc3)C2=O)c(C)n1-c1cccc(C(=O)O)c1 the results were UHRF1 MBD2 ctr inactive, MBD2 inh inactive, TDP2 inh inactive and LEDGF integ inh inactive.
`COc1ccc(N2C(=O)NC(=O)/C(=C\c3ccc([N+](=O)[O-])s3)C2=O)cc1` gave UHRF1 MBD2 ctr inactive, MBD2 inh inactive, TDP2 inh inactive, LEDGF integ inh 17.7, IN multimer act inactive, TRFRET interf inactive and IN-LEDGF confirm 33.1.
O=[N+]([O-])c1cc(S(=O)(=O)c2ccc(O)c([N+](=O)[O-])c2)ccc1O was read as UHRF1 MBD2 ctr 42.3, MBD2 inh inactive, TDP2 inh inactive, LEDGF integ inh 16.8, IN multimer act 28.1, TRFRET interf inactive and IN-LEDGF confirm 27.2.
Cc1cc(/C=C2\C(=O)NC(=O)N(c3ccc(Br)cc3)C2=O)c(C)n1-c1cc(C(=O)O)cc(C(=O)O)c1 was read as UHRF1 MBD2 ctr 43.7, MBD2 inh inactive, TDP2 inh inactive, LEDGF integ inh 44.0, IN multimer act inactive, TRFRET interf inactive and IN-LEDGF confirm 30.9.
